Tested on: HA-YAP
Experiment: Immunoprecipitation of Smad7 with HA-YAP in HEK293T cells
Type: cell-based, human
Settings: full-length Smad7 wild type or variants with HA-YAP
Outline: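 HEK293T cells were transfected with epitope-tagged constructs (HA-YAP with full-length Smad7 wild type or variants) and treated where indicated with TGF-β1 at 100 pM. Lysates were immunoprecipitated with anti-Flag antibody, then immunoblotted with antibodies against the tags.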

B1: S206A: Smad7 mutant S206A, flag epitope-tagged plasmid expressed in HEK293T (protein, UniProt O15105 1-426, looked up, variant S206A)
chain: MFRTKRSALVRRLWRSRAPGGEDEEEGAGGGGGGGELRGEGATDSRAHGAGGGGPGRAGCCLGKAVRGAKGHHHPHPPAAGAGAAGGAEADLKALTHSVLKKLKERQLELLLQAVESRGGTRTACLLLPGRLDCRLGPGAPAGAQPAQPPSSYSLPLLLCKVFRWPDLRHSSEVKRLCCCESYGKINPELVCCNPHHLSRLCELEAPPPPYSRYPMDFLKPTADCPDAVPSSAETGGTNYLAPGGLSDSQLLLEPGDRSHWCVVAYWEEKTRVGRLYCVQEPSLDIFYDLPQGNGFCLGQLNSDNKSQLVQKVRSKIGCGIQLTREVDGVWVYNRSSYPIFIKSATLDNPDSRTLLVHKVFPGFSIKAFDYEKAYSLQRPNDHEFMQQPWTGFTVQISFVKGWGQCYTRQFISSCPCWLEVIFNSR
modifications: full-length FLAG tag
For B1, the “binding to HA-YAP in immunoprecipitation” value was “binding is observed”.
